This is an account of results in ChEMBL document CHEMBL1147924, “One pot synthesis of pyrimidine and bispyrimidine derivatives and their evaluation for anti-inflammatory and analgesic activities” (2007).

Common to all, as to assay type: functional
Test [1] relates to Rattus norvegicus. The experiment in a line: Antiinflammatory activity against carrageenan-induced paw oedema in Albino rat at 50 mg/kg, po after 3 hrs. An outline of the steps: (§1)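 Oral dosing. Paw volume was read by plethysmometer immediately after and 3 h after the irritant injection, and the volume difference was taken as oedema. Percent inhibition of oedema was calculated for treated groups against the control group, with a standard-drug group included.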
(The carrageenan paw model is a standard test of acute inflammation.)

For test [2], the system named is Mus musculus. The experiment in a line: Analgesic activity against phenylquinone-induced in Swiss mouse assessed as effect on writhings at 50 mg/kg, po after 20 mins. An outline of the steps: (§2)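 Female Swiss mice (15–20 g) screened the day before by intraperitoneal 0.2 cm³ of 0.02% aqueous phenylquinone, with writhes counted over 20 min. Mice with more than 10 writhes were used next day in groups of five. They were given the oral dose (25, 50 or 100 mg/kg) 15 min before the phenylquinone challenge, and writhing was recorded.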

In test [3] the test system is Mus musculus. The experiment in a line: Analgesic activity against phenylquinone-induced in Swiss mouse assessed as effect on writhings at 100 mg/kg, po after 20 mins. An outline of the steps:
as §2
On the technique in general: In writhing tests, fewer writhes than in controls are read as antinociception.

Test [4] deals with Rattus norvegicus. The experiment in a line: Antiinflammatory activity against carrageenan-induced paw oedema in Albino rat at 100 mg/kg, po after 3 hrs. The method, boiled down: as §1
Test [5] relates to Mus musculus. In words: Analgesic activity against phenylquinone-induced in Swiss mouse assessed as effect on writhings at 75 mg/kg, po after 20 mins.
Test [6] deals with Mus musculus. In words: Analgesic activity against phenylquinone-induced in Swiss mouse assessed as effect on writhings at 25 mg/kg, po after 20 mins. An outline of the steps:
as §2

As for `CC1(C)CC(C)(O)N(Cc2ccco2)C(=S)N1` (stereo not given), the Activity came to 10.3% with Rattus norvegicus [1] and 15% in the test on Mus musculus [2].

Consider `CC1(C)CC(C)(O)N(CCCN2CCCC2=O)C(=S)N1` (stereo not given), for which the results for the Activity in the test on Mus musculus [3] and in the test with Rattus norvegicus [4] were 34% and 40.3%, respectively.

Consider `CC1=CC(C)(C)NC(=S)N1c1ccccc1C#N`, for which the Activity with Mus musculus [3] is 25%; in the test on Rattus norvegicus [4], 0%; in the test with Mus musculus [2], 0%.

Turning to `CC1=CC(C)(C)NC(=S)N1CCCC1OCC2(CO1)COC(CCCN1C(=S)NC(C)(C)C=C1C)OC2` (stereo not given), the Activity was found to be 75% in the test on Mus musculus [3], 31.8% with Rattus norvegicus [4] and 25% with Mus musculus [2].

As for `CC1CC(O)N(CCCN2CCN(CCCN3C(=S)NC(C)CC3O)CC2)C(=S)N1` (stereo not given), the Activity with Rattus norvegicus [1] was 38.6%; in the test on Mus musculus [2], 40%.

Regarding `CC1CC(O)N(CCCC2OCC3(CO2)COC(CCCN2C(=S)NC(C)CC2O)OC3)C(=S)N1` (stereo not given), the Activity in the test with Mus musculus [3] and with Rattus norvegicus [4] was 0% in each case.

For `CC1=CC(C)(C)NC(=S)N1Cc1ccco1`, the Activity came to 15.1% in the test with Rattus norvegicus [1] and 8.5% in the test on Mus musculus [2].

Take `CC1(C)CC(C)(O)N(CCc2c[nH]cn2)C(=S)N1` (stereo not given): the Activity in the test with Mus musculus [5] is reported as 50%; in the test on Mus musculus [3] it was 100%; in the test on Mus musculus [6], 12.5%; in the test with Rattus norvegicus [4] it was 65%; with Mus musculus [2], 25%.

For `CC1(C)CC(C)(O)N(CCCn2ccnc2)C(=S)N1` (stereo not given), the Activity with Mus musculus [3] amounted to 50%; in the test with Rattus norvegicus [4], 35%; in the test with Mus musculus [2], 25%.

Consider `CC1=CC(C)(C)NC(=S)N1c1n[nH]c(N2C(=S)NC(C)(C)C=C2C)n1`, for which the Activity in the test on Mus musculus [3] and in the test on Rattus norvegicus [4] was 0% in each case.

As for `CC1CC(O)N(CCCN2CCCC2=O)C(=S)N1` (stereo not given), the figures for the Activity in the test on Rattus norvegicus [1] and in the test with Mus musculus [2] were 36.3% and 50%, respectively.

As for `CC1=CC(C)(C)NC(=S)N1CCCn1ccnc1`, the values for the Activity with Rattus norvegicus [1] and in the test with Mus musculus [2] were 32.5% and 40%, respectively.

As for `CC1(C)CC(C)(O)N(CCCN2CCN(CCCN3C(=S)NC(C)(C)CC3(C)O)CC2)C(=S)N1` (stereo not given), the Activity with Rattus norvegicus [1] was determined as 31.6%; in the test with Mus musculus [2] it was 10%.

For `CC(C)Cc1ccc(C(C)C(=O)O)cc1` (stereo not given) [IBUPROFEN], the Activity worked out at 75% in the test on Mus musculus [3], 66.8% in the test on Rattus norvegicus [4] and 50% with Mus musculus [2].
